Activity calls are given as the source filed them. The calls are words filed in the database; no cut-off is given here.
What was measured:
[1] = target: C-C chemokine receptor type 7 (Homo sapiens) (UniProt P32248); assay: Antagonist activity at human Gi/G0-coupled CCR7 receptor assessed as inhibition of CCL19-induced beta arrestin2 recruitment at 500 nM preincubated for 30 mins followed by CCL19 stimulation and measured after 90 to 180 mins by pathhunter assay
CT26 [2] = assay: Antitumor activity against mouse CT26 cells allografted in Balb/c mouse assessed as reduction in tumor volume at 50 mg/kg, po qd for 28 days starting from 3 days post inoculation measured twice weekly; format: functional, organism-based
[3] = target: Atypical chemokine receptor 3 (Homo sapiens) (UniProt P25106); assay: Antagonist activity at human CXCR7 assessed as inhibition of CXCL12-induced beta arrestin2 recruitment at 500 nM preincubated for 30 mins followed by CXCL12 stimulation and measured after 90 to 180 mins by pathhunter assay
[4] = target: C-X-C chemokine receptor type 3 (Homo sapiens) (UniProt P49682); assay: Antagonist activity at human Gi/G0-coupled CXCR3 assessed as inhibition of CXCL11-induced beta arrestin2 recruitment at 500 nM preincubated for 30 mins followed by CXCL11 stimulation and measured after 90 to 180 mins by pathhunter assay
[5] = Oral bioavailability in cynomolgus monkey at 2 mg/kg; format: ADME, organism-based, Macaca fascicularis; details: in vivo
[6] = target: C-C chemokine receptor type 5 (Homo sapiens) (UniProt P51681); assay: Antagonist activity at human Gi/G0-coupled CCR5 receptor expressed in CHOK1 cells assessed as inhibition of CCL3-induced beta arrestin2 recruitment at 500 nM preincubated for 30 mins followed by CCL3 stimulation and measured after 90 to 180 mins by pathhunter assay; format: cell-based; details: CHO-K1
[7] = Metabolic stability in human hepatocytes assessed as parent compound remaining at 1 uM after 60 mins by LC-MS/MS analysis; format: ADME, cell-based, Hepatocyte; details: read-out: Stability
Outline: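 Hepatocytes (human or rat). Compound incubated for 60 min; value is % parent remaining.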

Cytochrome P450 2C9 = Cytochrome P450 2C9 (Homo sapiens, UniProt P11712); assay: Inhibition of CYP2C9 in human liver microsomes using diclofenac sodium salt as substrate incubated for 20 mins in presence of NADPH by LC-MS/MS analysis; format: ADME
Cytochrome P450 = assay: Induction of CYP450 (unknown origin); format: ADME, protein assay; details: human
[8] = target: C-X-C chemokine receptor type 4 (Homo sapiens) (UniProt P61073); assay: Antagonist activity at human Gi/G0-coupled CXCR4 assessed as inhibition of CXCL12-induced beta arrestin2 recruitment at 500 nM preincubated for 30 mins followed by CXCL12 stimulation and measured after 90 to 180 mins by pathhunter assay
[9] = Clearance in mouse at 0.5 mg/kg, iv; format: ADME, organism-based; details: in vivo
[10] = target: CX3C chemokine receptor 1 (Homo sapiens) (UniProt P49238); assay: Antagonist activity at human Gi/G0-coupled CX3CR1 expressed in CHOK1 cells assessed as inhibition of CX3CL1-induced beta arrestin2 recruitment at 500 nM preincubated for 30 mins followed by CX3CL1 stimulation and measured after 90 to 180 mins by pathhunter assay; format: cell-based; details: CHO-K1
CT26 [11] = assay: Antitumor activity against mouse CT26 cells allografted in Balb/c mouse assessed as reduction in tumour volume at 50 mg/kg, po qd for 28 days starting from 3 days post inoculation measured twice weekly in presence of checkpoint inhibitor anti-PD-L1; format: functional, organism-based
[12] = target: C-C chemokine receptor type 9 (Homo sapiens) (UniProt P51686); assay: Antagonist activity at human Gi/G0-coupled CCR9 receptor expressed in CHOK1 cells assessed as inhibition of CCL25-induced beta arrestin2 recruitment at 500 nM preincubated for 30 mins followed by CCL25 stimulation and measured after 90 to 180 mins by pathhunter assay; format: cell-based; details: CHO-K1
[13] = target: C-X-C chemokine receptor type 2 (Homo sapiens) (UniProt P25025); assay: Antagonist activity at human Gi/G0-coupled CXCR2 assessed as inhibition of CXCL8-induced beta arrestin2 recruitment at 500 nM preincubated for 30 mins followed by CXCL8 stimulation and measured after 90 to 180 mins by pathhunter assay
Panc02 [14] = assay: Antitumor activity against mouse Panc02 cells allografted in C57BL/6 mouse assessed as reduction in tumor growth at 50 mg/kg, po qd for 38 days in presence of anti-CTLA-4; format: functional, organism-based
Outline: (§1)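 Pan02-OVA syngeneic tumor model. Compound given 50 mg/kg PO QD on a therapeutic schedule, alone or combined with anti-CTLA-4 antibody; tumor growth tracked. Groups compared by two-tailed t-test.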

[15] = target: C-X-C chemokine receptor type 6 (Homo sapiens) (UniProt O00574); assay: Antagonist activity at human Gi/G0-coupled CXCR6 assessed as inhibition of CXCL16-induced beta arrestin2 recruitment at 500 nM preincubated for 30 mins followed by CXCL16 stimulation and measured after 90 to 180 mins by pathhunter assay
[16] = target: C-C chemokine receptor type 6 (Homo sapiens) (UniProt P51684); assay: Antagonist activity at human Gi/G0-coupled CCR6 receptor expressed in CHOK1 cells assessed as inhibition of CCL20-induced beta arrestin2 recruitment at 500 nM preincubated for 30 mins followed by CCL20 stimulation and measured after 90 to 180 mins by pathhunter assay; format: cell-based; details: CHO-K1
[17] = Clearance in dog at 0.5 mg/kg, iv; format: ADME, organism-based, Canis lupus familiaris; details: in vivo
CYP3A4 = CYP3A4 (Homo sapiens, UniProt P08684); assay: Ratio of IC50 for time-dependent inhibition of CYP3A4 in human liver microsomes using midazolam hydrochloride as substrate in presence of NADPH to IC50 for time-dependent inhibition of CYP3A4 in human liver microsomes using midazolam hydrochloride as substrate absence of NADPH; details: probe midazolam hydrochloride, read-out: Ratio IC50
[18] = target: C-C chemokine receptor type 1 (Homo sapiens) (UniProt P32246); assay: Antagonist activity at human Gi/G0-coupled CCR1 receptor assessed as inhibition of CCL3-induced beta arrestin2 recruitment at 500 nM preincubated for 30 mins followed by CCL3 stimulation and measured after 90 to 180 mins by pathhunter assay
[19] = target: T1, C-C chemokine receptor type 4 (Homo sapiens, UniProt P51679); assay: Antagonist activity at human CCR4 expressed in rat chem-5 cells assessed as inhibition of CCL22-induced calcium flux measured at 2.5 secs time interval for 45 secs by calcium 6 dye-based FLIPR assay; format: functional, cell-based
T1 sequence (P51679 whole entry): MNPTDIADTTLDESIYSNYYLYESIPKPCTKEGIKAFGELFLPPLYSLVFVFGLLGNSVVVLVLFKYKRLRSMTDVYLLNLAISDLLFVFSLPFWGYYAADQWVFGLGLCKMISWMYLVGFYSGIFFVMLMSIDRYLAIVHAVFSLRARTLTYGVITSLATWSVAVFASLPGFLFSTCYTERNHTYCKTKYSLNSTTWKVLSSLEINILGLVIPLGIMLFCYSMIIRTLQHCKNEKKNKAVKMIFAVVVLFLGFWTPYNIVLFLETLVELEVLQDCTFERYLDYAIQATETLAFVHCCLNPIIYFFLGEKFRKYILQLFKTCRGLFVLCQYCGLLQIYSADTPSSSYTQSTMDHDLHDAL
Outline: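 Primary calcium flux assay for CCR4 antagonism, run in the absence of serum.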

Panc02 [20] = assay: Antitumor activity against mouse Panc02 cells allografted in C57BL/6 mouse assessed as reduction in tumor growth at 50 mg/kg, po qd for 38 days; format: functional, organism-based; outline: as §1

Chain of C-C chemokine receptor type 1 (Homo sapiens) (P32246 whole entry): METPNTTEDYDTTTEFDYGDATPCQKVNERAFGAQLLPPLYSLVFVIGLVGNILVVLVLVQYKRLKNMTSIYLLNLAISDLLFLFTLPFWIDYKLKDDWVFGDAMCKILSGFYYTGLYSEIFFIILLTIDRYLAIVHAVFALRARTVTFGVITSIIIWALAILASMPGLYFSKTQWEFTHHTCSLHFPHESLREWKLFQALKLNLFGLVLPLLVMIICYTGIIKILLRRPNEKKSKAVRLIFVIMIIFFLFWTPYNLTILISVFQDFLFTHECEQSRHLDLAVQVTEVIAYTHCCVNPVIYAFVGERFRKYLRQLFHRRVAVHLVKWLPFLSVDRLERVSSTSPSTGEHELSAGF
Chain of C-C chemokine receptor type 6 (Homo sapiens) (P51684 whole entry): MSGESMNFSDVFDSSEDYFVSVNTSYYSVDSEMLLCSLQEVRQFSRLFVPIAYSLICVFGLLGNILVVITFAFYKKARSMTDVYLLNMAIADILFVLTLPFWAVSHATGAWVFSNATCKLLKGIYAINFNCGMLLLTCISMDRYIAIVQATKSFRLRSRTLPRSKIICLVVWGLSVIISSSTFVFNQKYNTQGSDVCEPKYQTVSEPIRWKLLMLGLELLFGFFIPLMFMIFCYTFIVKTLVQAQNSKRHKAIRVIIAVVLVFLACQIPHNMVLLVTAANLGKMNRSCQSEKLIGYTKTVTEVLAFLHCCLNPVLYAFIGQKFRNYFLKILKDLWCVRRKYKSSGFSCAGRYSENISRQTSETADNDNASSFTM
Chain of C-C chemokine receptor type 7 (Homo sapiens) (P32248 whole entry): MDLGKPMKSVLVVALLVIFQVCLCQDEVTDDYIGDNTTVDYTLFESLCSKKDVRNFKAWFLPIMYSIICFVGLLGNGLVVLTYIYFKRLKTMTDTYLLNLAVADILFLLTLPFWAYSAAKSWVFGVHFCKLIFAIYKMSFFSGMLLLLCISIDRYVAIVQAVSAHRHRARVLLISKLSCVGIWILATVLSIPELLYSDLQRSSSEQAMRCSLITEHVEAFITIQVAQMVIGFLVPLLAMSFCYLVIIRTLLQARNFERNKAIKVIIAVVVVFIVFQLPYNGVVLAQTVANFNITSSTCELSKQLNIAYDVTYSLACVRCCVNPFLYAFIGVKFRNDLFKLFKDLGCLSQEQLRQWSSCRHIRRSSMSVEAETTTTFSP
Chain of Cytochrome P450 2C9 (P11712 whole entry): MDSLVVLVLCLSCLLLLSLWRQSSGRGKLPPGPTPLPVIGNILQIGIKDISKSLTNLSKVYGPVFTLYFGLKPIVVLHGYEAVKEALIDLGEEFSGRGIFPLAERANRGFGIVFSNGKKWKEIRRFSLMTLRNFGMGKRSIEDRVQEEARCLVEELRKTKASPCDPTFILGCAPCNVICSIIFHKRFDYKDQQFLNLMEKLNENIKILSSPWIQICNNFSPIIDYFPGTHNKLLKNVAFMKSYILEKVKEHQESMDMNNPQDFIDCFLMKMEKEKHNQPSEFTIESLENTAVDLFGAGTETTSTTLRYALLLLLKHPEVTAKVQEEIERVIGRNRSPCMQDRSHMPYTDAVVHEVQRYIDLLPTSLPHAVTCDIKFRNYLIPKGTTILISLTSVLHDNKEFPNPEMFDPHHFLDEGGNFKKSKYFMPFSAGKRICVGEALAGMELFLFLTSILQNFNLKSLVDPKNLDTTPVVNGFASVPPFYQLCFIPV
Chain of CX3C chemokine receptor 1 (Homo sapiens) (P49238 whole entry): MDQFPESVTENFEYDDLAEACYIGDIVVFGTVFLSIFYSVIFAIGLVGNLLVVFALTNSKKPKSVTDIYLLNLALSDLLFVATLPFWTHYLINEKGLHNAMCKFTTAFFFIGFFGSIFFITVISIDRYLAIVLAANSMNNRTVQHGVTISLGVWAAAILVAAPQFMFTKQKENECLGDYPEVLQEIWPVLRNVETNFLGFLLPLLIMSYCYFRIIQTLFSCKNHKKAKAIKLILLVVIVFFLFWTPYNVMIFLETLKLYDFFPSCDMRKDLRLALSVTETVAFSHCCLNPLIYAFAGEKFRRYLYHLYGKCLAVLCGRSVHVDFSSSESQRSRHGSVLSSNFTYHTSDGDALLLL
Chain of C-X-C chemokine receptor type 4 (Homo sapiens) (P61073 whole entry): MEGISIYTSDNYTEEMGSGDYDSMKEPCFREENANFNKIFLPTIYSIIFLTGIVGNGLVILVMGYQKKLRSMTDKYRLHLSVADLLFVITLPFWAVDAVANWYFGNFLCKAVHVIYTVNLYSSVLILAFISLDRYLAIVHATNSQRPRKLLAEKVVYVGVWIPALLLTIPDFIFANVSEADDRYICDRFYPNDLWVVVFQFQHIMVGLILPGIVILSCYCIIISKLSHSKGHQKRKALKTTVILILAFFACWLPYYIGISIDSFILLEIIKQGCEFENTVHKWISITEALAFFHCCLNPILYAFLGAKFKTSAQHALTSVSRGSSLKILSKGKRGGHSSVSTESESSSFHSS
Chain of C-X-C chemokine receptor type 3 (Homo sapiens) (P49682 whole entry): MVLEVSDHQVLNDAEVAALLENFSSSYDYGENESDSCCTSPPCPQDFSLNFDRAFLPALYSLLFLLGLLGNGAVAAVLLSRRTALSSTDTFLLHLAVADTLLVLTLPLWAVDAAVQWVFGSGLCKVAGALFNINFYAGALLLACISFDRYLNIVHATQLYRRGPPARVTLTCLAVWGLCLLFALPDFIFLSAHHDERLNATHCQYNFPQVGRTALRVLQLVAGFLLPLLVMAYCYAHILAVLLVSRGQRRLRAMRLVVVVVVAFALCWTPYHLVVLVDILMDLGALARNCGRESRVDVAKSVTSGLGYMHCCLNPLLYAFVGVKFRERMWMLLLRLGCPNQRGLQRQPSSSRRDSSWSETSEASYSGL
Chain of CYP3A4 (P08684 whole entry): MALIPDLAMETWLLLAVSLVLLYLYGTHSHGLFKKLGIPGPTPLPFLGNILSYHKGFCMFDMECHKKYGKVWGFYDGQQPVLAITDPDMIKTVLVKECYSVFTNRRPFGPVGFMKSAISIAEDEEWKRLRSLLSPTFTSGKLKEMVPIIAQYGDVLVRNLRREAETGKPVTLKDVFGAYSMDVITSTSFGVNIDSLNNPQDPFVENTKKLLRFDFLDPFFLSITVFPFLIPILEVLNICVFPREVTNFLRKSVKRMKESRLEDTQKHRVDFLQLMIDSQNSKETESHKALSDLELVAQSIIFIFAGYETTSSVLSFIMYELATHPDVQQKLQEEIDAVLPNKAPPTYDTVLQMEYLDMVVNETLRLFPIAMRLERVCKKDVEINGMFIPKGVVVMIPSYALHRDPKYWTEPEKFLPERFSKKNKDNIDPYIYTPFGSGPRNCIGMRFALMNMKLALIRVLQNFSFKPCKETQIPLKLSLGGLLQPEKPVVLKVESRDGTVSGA
Chain of C-C chemokine receptor type 5 (Homo sapiens) (P51681 whole entry, looked up): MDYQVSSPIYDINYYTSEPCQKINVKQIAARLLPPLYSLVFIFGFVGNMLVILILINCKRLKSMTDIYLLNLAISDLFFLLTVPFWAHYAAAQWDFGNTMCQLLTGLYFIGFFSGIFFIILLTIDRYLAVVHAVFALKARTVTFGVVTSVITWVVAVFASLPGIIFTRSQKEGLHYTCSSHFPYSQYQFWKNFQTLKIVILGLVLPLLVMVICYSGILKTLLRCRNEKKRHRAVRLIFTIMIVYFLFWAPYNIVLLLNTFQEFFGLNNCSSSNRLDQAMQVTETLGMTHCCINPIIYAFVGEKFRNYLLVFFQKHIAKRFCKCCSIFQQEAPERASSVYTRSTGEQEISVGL
Chain of Atypical chemokine receptor 3 (Homo sapiens) (P25106 whole entry): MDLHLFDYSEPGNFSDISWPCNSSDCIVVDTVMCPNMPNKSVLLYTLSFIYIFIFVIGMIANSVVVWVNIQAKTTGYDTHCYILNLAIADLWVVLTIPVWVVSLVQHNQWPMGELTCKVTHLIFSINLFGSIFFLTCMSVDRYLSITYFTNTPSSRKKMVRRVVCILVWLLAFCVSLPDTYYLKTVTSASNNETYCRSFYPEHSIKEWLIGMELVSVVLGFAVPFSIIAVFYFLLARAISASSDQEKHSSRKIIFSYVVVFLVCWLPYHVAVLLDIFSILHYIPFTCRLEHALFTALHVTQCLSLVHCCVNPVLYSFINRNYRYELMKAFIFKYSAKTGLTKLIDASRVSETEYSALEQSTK
Chain of C-X-C chemokine receptor type 6 (Homo sapiens) (O00574 whole entry, looked up): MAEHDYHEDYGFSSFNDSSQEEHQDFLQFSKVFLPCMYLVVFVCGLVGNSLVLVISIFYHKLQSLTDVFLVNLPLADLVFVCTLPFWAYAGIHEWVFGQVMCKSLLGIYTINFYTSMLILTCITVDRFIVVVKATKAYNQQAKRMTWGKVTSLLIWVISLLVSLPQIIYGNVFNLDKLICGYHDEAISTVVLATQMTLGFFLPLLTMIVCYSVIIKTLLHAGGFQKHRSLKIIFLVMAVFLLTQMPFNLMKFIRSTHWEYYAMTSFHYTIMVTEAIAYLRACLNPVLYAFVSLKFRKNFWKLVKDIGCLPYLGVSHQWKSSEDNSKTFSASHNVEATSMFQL
Chain of C-X-C chemokine receptor type 2 (Homo sapiens) (P25025 whole entry): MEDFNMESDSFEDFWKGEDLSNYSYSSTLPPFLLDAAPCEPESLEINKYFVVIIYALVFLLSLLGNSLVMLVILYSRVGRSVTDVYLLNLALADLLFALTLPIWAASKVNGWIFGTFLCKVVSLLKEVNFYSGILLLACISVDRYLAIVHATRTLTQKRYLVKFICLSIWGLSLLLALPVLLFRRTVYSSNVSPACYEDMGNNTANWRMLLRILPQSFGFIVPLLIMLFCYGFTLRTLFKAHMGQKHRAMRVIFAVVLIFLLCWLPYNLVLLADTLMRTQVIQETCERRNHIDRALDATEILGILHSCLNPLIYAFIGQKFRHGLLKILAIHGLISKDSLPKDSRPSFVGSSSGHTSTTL

- Activity [1]: inactive
- Activity [3]: inactive
- Activity [4]: inactive
- bioavailability [5]: 41%
- Activity [6]: inactive
- remaining at 1 h, 1 µM [7]: 91%
- IC50 (Cytochrome P450 2C9): > 40000 nM
- Activity (Cytochrome P450): Not Active
- Activity [8]: inactive
- clearance [9]: 10.2 mL/min/kg
- Activity [10]: inactive
- Activity [12]: inactive
- Activity [13]: inactive
- Activity [15]: inactive
- Activity [16]: inactive
- clearance [17]: 7.3 mL/min/kg
- Activity [18]: inactive
- IC50 [19]: 22 nM
SMILES: C[C@H](c1ccc(Cl)cc1Cl)n1nc(C#N)c2ncc(N3CC([C@H]4CCCN(CCO)C4)C3)nc21
- Activity (CT26 [2]): Active
- Activity (CT26 [11]): Active
- Activity (Panc02 [14]): Active
- IC50 shift (CYP3A4): 1.2
- Activity (Panc02 [20]): Active

Source: ChEMBL document CHEMBL4627411, “Novel Piperidinyl-Azetidines as Potent and Selective CCR4 Antagonists Elicit Antitumor Response as a Single Agent and in Combination with Checkpoint Inhibitors” (J Med Chem, 2020)
